Results published in PubChem BioAssay AID1453 (NMMLSC, 2008).
This is one part of the list. Activity calls are given as the source filed them.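 Rule for the calls: active = inhibition above 50%; inactive = the rest.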

These compounds were tested against Broad substrate specificity ATP-binding cassette transporter ABCG2 (Homo sapiens) (UniProt Q9UNQ0) (assay: ABCG2 efflux pump inhibitors, confirmation, single point, IgMXP3 cells, ABCB1 counter-screen paired (AID 1453;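 note: 0% = DMSO wells and 100% = nicardipine pump inhibitor wells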)). Settings: JC-1 efflux, flow cytometry, at 6.6 µM, hits give high values.
How it was run: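 Material – drug-resistant IgMXP3 cells expressing human ABCG2 · Reagent – JC-1 substrate · Dosing – single test compound dose, 6.6 µM final · Incubation – 10 min exposure at 25 °C · Signal – high-throughput flow cytometry, JC-1 green median fluorescence, 530 ± 20 nm · Read-out – percent pump inhibition versus DMSO and nicardipine · Controls – nicardipine high, DMSO low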

Sequence of Broad substrate specificity ATP-binding cassette transporter ABCG2 (Homo sapiens) (Q9UNQ0 whole entry, looked up): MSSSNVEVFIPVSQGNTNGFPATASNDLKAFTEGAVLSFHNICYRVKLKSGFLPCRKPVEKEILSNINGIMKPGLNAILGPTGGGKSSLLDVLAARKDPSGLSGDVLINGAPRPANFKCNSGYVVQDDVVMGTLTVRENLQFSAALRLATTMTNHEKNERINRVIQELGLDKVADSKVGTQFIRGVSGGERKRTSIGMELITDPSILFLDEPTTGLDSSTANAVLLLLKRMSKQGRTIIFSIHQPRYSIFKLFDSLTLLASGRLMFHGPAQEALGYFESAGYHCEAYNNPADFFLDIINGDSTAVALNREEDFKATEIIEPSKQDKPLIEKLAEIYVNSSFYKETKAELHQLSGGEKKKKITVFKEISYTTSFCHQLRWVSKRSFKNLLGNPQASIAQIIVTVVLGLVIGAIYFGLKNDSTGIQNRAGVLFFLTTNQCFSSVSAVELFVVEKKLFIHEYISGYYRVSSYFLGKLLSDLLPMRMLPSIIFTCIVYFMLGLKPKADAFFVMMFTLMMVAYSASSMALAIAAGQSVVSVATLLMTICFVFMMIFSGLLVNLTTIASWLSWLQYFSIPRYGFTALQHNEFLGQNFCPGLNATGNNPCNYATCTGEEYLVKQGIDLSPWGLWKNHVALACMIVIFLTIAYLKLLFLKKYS

Compound | inhibition
Cc1cccc2cc(CN(Cc3cccs3)C(c3nnnn3C3CCCC3)C(C)C)c(=O)[nH]c12 (stereo not drawn) | 39.9% (inactive)
COc1cccc(NC(=O)c2ccc(Cn3cc([N+](=O)[O-])cn3)o2)c1 | 21.8% (inactive)
COc1ccc(C)cc1NC(=O)C(Sc1ccccc1)c1ccccc1 (stereo not drawn) | 10.9% (inactive)
C=CCn1c(SCCOc2ccc(OC)cc2)nnc1C(NC(=O)c1ccc(OC)cc1)C(C)C (stereo not drawn) | 15.5% (inactive)
COc1ccc(-n2c(C)cc(C(=O)COC(=O)c3cc(OC)c(OC)cc3NC(=O)c3cccs3)c2C)cc1 | 14.8% (inactive)
CCOC(=O)c1sc(NC(=O)CSc2nnc(-c3ccco3)o2)c(C(=O)OCC)c1C | 37% (inactive)
Cc1ccc(-n2c(SCC(=O)Nc3ncc(Cl)cc3Cl)nc3ccccc32)cc1 | 28.9% (inactive)
Cc1ccc(OCC(O)CN2CCN(CC(O)COc3ccc(C)cc3Cl)CC2)c(Cl)c1 (stereo not drawn) | 8.02% (inactive)
O=C(Cc1c[nH]c2ccccc12)N/N=C/c1cccc(F)c1 | 19.6% (inactive)
CCN1/C(=C/c2ccc3ccc(C)cc3[n+]2CC)Sc2ccccc21 | 31.6% (inactive)
Cc1c(CCOC(=O)CC23CC4CC(CC(C)(C4)C2)C3)sc[n+]1Cc1ccc([N+](=O)[O-])cc1 | 27.4% (inactive)
C/C(=N\Nc1ncc(Cl)cc1Cl)c1ccc(S(=O)(=O)NCc2ccco2)cc1 | 21.6% (inactive)
CCOCC(=O)Nc1sc2c(c1C(=O)OCC)CCCC2 | 38.7% (inactive)
